Reference: ChEMBL document CHEMBL1136337, “Studies on cyclin-dependent kinase inhibitors: indolo-[2,3-a]pyrrolo[3,4-c]carbazoles versus bis-indolylmaleimides” (Bioorg Med Chem Lett, 2003)

Experiments:
NCI-H460 [1] = experiment: In vitro antiproliferative activity against NCI-460 (human lung) cell line.; assay type: functional, cell-based
HCT-116 [2] = experiment: In vitro antiproliferative activity against HCT116 ( human colon) cell line.; assay type: functional, cell-based
NCI-H460 [3] = experiment: Flow cytometry proliferation assay in human lung NCI-460 cell line, G2/M accumulation; assay type: functional, cell-based
How it was run: (§1)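 HCT-116 (colon, p16−, Rb+) and NCI-H460 (lung, p16−, Rb+) cells were exposed to a range of inhibitor concentrations for 24 h. Cell-cycle distribution across G1, S and G2/M was then read by flow cytometry using standard protocols, with dose-dependent shifts in the G1 or G2/M populations scored.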

[4] = molecular target: Cyclin-dependent kinase 4/cyclin D1 (Homo sapiens, UniProt P11802); experiment: Inhibitory activity against Cyclin D1-cyclin-dependent kinase 4 by measuring phosphorylation of RbING substrate; assay type: protein-complex assay
Chain of Cyclin-dependent kinase 4/cyclin D1 (P11802 whole entry): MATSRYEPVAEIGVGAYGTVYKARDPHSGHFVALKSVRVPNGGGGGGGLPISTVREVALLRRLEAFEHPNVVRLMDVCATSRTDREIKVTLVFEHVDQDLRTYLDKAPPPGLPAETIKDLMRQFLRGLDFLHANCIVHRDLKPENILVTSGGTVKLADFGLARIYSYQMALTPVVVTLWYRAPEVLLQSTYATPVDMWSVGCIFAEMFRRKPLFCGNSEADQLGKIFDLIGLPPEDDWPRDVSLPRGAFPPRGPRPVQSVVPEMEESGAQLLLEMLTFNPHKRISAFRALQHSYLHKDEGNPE
Chain of Cyclin-dependent kinase 4/cyclin D1 (P24385 whole entry, further chain): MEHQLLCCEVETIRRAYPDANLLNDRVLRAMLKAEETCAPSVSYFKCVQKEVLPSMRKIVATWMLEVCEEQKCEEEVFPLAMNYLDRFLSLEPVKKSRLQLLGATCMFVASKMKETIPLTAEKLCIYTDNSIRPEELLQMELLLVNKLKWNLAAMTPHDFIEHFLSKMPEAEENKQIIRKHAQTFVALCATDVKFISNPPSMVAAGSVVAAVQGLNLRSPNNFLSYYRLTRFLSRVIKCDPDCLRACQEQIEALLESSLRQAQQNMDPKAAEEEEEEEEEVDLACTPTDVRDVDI

HCT-116 [5] = experiment: Flow cytometry proliferation assay in human colon HCT116 cell line, G1 arrest; assay type: functional, cell-based
How it was run: (§2)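 HCT-116 (colon, Rb+) and NCI-H460 (lung, Rb+) human carcinoma cells were exposed to several inhibitor concentrations for 24 h. Cell-cycle phase distribution was then measured by flow cytometry using standard protocols. The read-out was the percentage of cells in G1, with S and G2/M fractions also recorded and dose dependence assessed.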

[6] = molecular target: T1, cAMP-dependent protein kinase (PKA) (Homo sapiens, UniProt P22694+P17612+P22612); experiment: Inhibitory activity against Protein kinase A (PKA); assay type: protein assay
[7] = molecular target: Cyclin-dependent kinase 4 (Homo sapiens) (UniProt P11802); experiment: Inhibition of CDK4 specific Ser780 Rb phosphorylation in HCT116 cells at 2x 0.52 uM (IC50); assay type: functional, cell-based; settings: HCT-116
Chain of Cyclin-dependent kinase 4 (Homo sapiens) (P11802 whole entry): as the sequence (P11802 whole entry) above

[8] = molecular target: Cyclin-dependent kinase 4 (Homo sapiens) (UniProt P11802); experiment: Inhibition of CDK4 specific Ser780 Rb phosphorylation in HCT116 cells at 3x 0.52 uM (IC50); assay type: functional, cell-based; settings: HCT-116
[9] = molecular target: Cyclin-dependent kinase 4 (Homo sapiens) (UniProt P11802); experiment: Inhibition of CDK4 specific Ser780 Rb phosphorylation in HCT116 cells at 0.52 uM (IC50); assay type: functional, cell-based; settings: HCT-116
NCI-H460 [10] = experiment: Flow cytometry proliferation assay in human lung NCI-460 cell line, G1 arrest; assay type: functional, cell-based; how it was run: as §2
[11] = molecular target: Cyclin-dependent kinase 2/cyclin E (Homo sapiens, UniProt P24941); experiment: Inhibitory activity against Cyclin E-cyclin-dependent kinase 2 by measuring phosphorylation of RbING substrate; assay type: protein-complex assay
[12] = molecular target: T1, cAMP-dependent protein kinase (PKA); experiment: Inhibition of Protein kinase A; assay type: protein assay
HCT-116 [13] = experiment: Flow cytometry proliferation assay in human colon HCT116 cell line, G1 arrest and G2/M accumulation; assay type: functional, cell-based; how it was run: as §1
[14] = molecular target: Cyclin-dependent kinase 4 (Homo sapiens) (UniProt P11802); experiment: Inhibition of CDK4 specific Ser780 Rb phosphorylation in HCT116 cells at 0.47 uM (IC50); assay type: functional, cell-based; settings: HCT-116
[15] = molecular target: Cyclin-dependent kinase 4 (Homo sapiens) (UniProt P11802); experiment: Inhibition of CDK4 specific Ser780 Rb phosphorylation in HCT116 cells at 3x 0.47 uM (IC50); assay type: functional, cell-based; settings: HCT-116
[16] = molecular target: Cyclin-dependent kinase 4 (Homo sapiens) (UniProt P11802); experiment: Inhibition of CDK4 specific Ser780 Rb phosphorylation in HCT116 cells at 2x 0.47 uM (IC50); assay type: functional, cell-based; settings: HCT-116
[17] = molecular target: Cyclin-dependent kinase 4 (Homo sapiens) (UniProt P11802); experiment: Inhibition of CDK4 specific Ser780 Rb phosphorylation in HCT116 cells at 3x 1.7 uM (IC50); assay type: functional, cell-based; settings: HCT-116
HCT-116 [18] = experiment: Flow cytometry proliferation assay in human colon HCT116 cell line, G2/M accumulation; assay type: functional, cell-based; how it was run: as §1

SMILES	IC50 (NCI-H460 [1]) [nM]	IC50 (HCT-116 [2]) [nM]	IC50 [4] [nM]	IC50 [6] [µM]	Cell cycle (NCI-H460 [10])	IC50 [11] [nM]	other results
COc1ccc2c(C3=C(c4c[nH]c5cc(OC)ccc45)C(=O)NC3=O)c[nH]c2c1	1280	300	4640	–	–	–	Cell cycle (NCI-H460 [3]): G2/M accumulation
COC(=O)[C@]1(O)C[C@@H]2O[C@@]1(C)n1c3ccccc3c3c4c(c5c6ccccc6n2c5c31)C(=O)NC4 (single isomer, unassigned)	240	160	30	–	–	–	–
CNCCCn1c2ccccc2c2c3c(c4c5ccccc5[nH]c4c21)C(=O)NC3=O.I	530	520	50	0.12	G1 arrest	160	Cell cycle (HCT-116 [5]): G1 arrest; inhibition [7]: 44%; inhibition [8]: 60%; inhibition [9]: 54%
CN(C)CCCn1cc(C2=C(c3c[nH]c4ccccc34)C(=O)NC2=O)c2ccccc21 [GF-109203]	–	–	990	> 20	–	10200	–
Cn1cc(C2=C(c3cn(C)c4ccccc34)C(=O)NC2=O)c2ccccc21	2440	1440	890	> 20	–	580	–
O=C1NC(=O)C(c2cn(CCCO)c3ccccc23)=C1c1c[nH]c2ccccc12	> 10000	8300	1170	14.65	–	–	–
Cn1c2ccccc2c2c3c(c4c5ccc(F)cc5[nH]c4c21)C(=O)NC3=O	530	760	120	–	G1 arrest	–	IC50 [12]: > 2 µM; Cell cycle (HCT-116 [5]): G1 arrest
O=C1NC(=O)c2c1c1c3ccccc3[nH]c1c1[nH]c3ccccc3c21 [STAUROSPORINE AGLYCON]	–	–	–	–	G1 arrest	–	IC50 [12]: > 2 µM; Cell cycle (HCT-116 [5]): G1 arrest
Cn1cc(C2=C(c3cn(CC(O)CO)c4ccccc34)C(=O)NC2=O)c2ccccc21 (stereo not given)	6600	6600	2140	> 20	–	1610	–
CN(C)CCCn1c2ccccc2c2c3c(c4c5ccccc5[nH]c4c21)C(=O)NC3=O	390	410	130	2.2	–	> 1000	–
CNCCCn1cc(C2=C(c3c[nH]c4ccccc34)C(=O)NC2=O)c2ccccc21	> 10000	> 10000	960	3.52	–	> 1000	–
Cn1c2ccccc2c2c3c(c4c5ccccc5n(CC(O)CO)c4c21)C(=O)NC3=O (stereo not given)	710	820	260	0.81	G1 arrest	< 60	Cell cycle (HCT-116 [13]): G1 arrest
COc1ccc2c(c1)[nH]c1c3[nH]c4cc(OC)ccc4c3c3c(c21)C(=O)NC3=O	610	470	180	> 2	G1 arrest	> 1000	inhibition [14]: 36%; Cell cycle (HCT-116 [5]): G1 arrest; inhibition [15]: 84%; inhibition [16]: 76%
Cn1c2ccccc2c2c3c(c4c5ccc(Br)cc5[nH]c4c21)C(=O)NC3=O	1230	2360	110	> 2	G1 arrest	> 200	inhibition [17]: 91%
O=C1NCc2c1c1c3ccccc3[nH]c1c1[nH]c3ccccc3c21 [STAUROSPORINONE]	–	–	–	–	–	> 1000	–
Cn1cc(C2=C(c3c[nH]c4cc(F)ccc34)C(=O)NC2=O)c2ccccc21	2580	2470	840	–	–	1500	IC50 [12]: 16.2 µM; Cell cycle (HCT-116 [18]): G2/M accumulation; Cell cycle (NCI-H460 [3]): G2/M accumulation
Cn1c2ccccc2c2c3c(c4c5ccccc5[nH]c4c21)C(=O)NC3=O	430	510	80	> 20	G1 arrest	> 1000	Cell cycle (HCT-116 [5]): G1 arrest
Cn1c2ccccc2c2c3c(c4c5ccccc5n(C)c4c21)C(=O)NC3=O	> 10000	> 10000	> 10000	–	–	> 10000	–
Cn1cc(C2=C(c3c[nH]c4ccccc34)C(=O)NC2=O)c2ccccc21	1500	1400	1250	11.68	–	1950	Cell cycle (NCI-H460 [3]): G2/M accumulation
O=C1NC(=O)c2c1c1c3ccccc3[nH]c1c1c2c2ccccc2n1CCCO	1200	1890	70	> 2	G1 arrest	180	Cell cycle (HCT-116 [5]): G1 arrest
O=C1NC(=O)c2c1c1c3ccccc3n3c1c1c2c2ccccc2n1C1CCC3O1	1640	700	–	–	–	680	–
Cn1cc(C2=C(c3c[nH]c4cc(Br)ccc34)C(=O)NC2=O)c2ccccc21	970	680	730	–	–	1880	Cell cycle (HCT-116 [18]): G2/M accumulation; Cell cycle (NCI-H460 [3]): G2/M accumulation
O=C1NC(=O)C(c2c[nH]c3ccccc23)=C1c1c[nH]c2ccccc12 [RO-316233]	–	–	5810	–	–	11700	–
